These results are taken from ChEMBL document CHEMBL3797174, “Iodine catalyzed simple and efficient synthesis of antiproliferative 2-pyridones” (Bioorg Med Chem Lett, 2016).

Where only a bound is given, the exact number is not on record here.

One assay has as its system A549. The assay is described as follows: Cytotoxicity against human A549 cells assessed as inhibition of cell proliferation after 24 hrs by MTT assay. It counts as functional, cell-based. The note with it: A549, 24 h. The gist of the method:
(§1)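 MTT reduction by viable cells; formazan dissolved in DMSO, absorbance read at 570 nm. […] Values expressed as IC50 (µM).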

Another assay has as its system HepG2. The experiment in a line: Cytotoxicity against human HepG2 cells assessed as inhibition of cell proliferation after 24 hrs by MTT assay. The note with it: HepG2, 24 h. It counts as functional, cell-based. The gist of the method:
as §1
A general note: Formazan colour is commonly taken as a measure of viable cells.

For assay [1], the system named is MCF7. The experiment in a line: Cytotoxicity against human MCF7 cells assessed as inhibition of cell proliferation after 24 hrs by MTT assay. The assay is classed as functional, cell-based. The following applies: MCF7, 24 h.
The nature of assay [2]: Cytotoxicity against human SKOV3 cells assessed as inhibition of cell proliferation after 24 hrs by MTT assay. It counts as functional, cell-based. The following applies: SK-OV-3, 24 h. The gist of the method: as §1
For the next assay, the system named is MRC5. The experiment in a line: Cytotoxicity against human MRC5 cells assessed as cell viability after 24 hrs by MTT assay. It counts as cell-based. The note with it: MRC5, 24 h. The gist of the method:
as §1

Assay [3] concerns MCF7. The experiment in a line: Induction of apoptosis in human MCF7 cells assessed as increase in caspase 3 activation at 8 to 12 uM using AFC-conjugated […] as substrate after 24 to 48 hrs by fluorescence analysis relative to control. It counts as functional.
Assay [4] has as its system MCF7. The experiment in a line: Induction of apoptosis in human MCF7 cells assessed as increase in caspase 9 activation at 8 to 12 uM using AFC-conjugated […] as substrate after 24 to 48 hrs by fluorescence analysis relative to control. The assay is classed as functional.

The term IC50 denotes the point on the concentration scale where inhibition reaches its midpoint. For the compound `CCOC(=O)c1c(C)[nH]c(=O)c(C#N)c1-c1ccc([N+](=O)[O-])cc1`, the IC50 in the assay with A549 was > 100 µM; in the assay on HepG2 it was 21.7 µM; with MCF7 [1] it was 82 µM; in assay [2], > 100 µM; in the assay on MRC5 it was 2230 µM.
As to `CCOC(=O)c1c(C)[nH]c(=O)c(C#N)c1-c1ccco1`, the half-maximal inhibitory concentration (IC50) was > 100 µM in the assay with A549; 57.4 µM in the assay on HepG2; 17.5 µM in the assay with MCF7 [1]; 76 µM in assay [2]; 407 µM in the assay with MRC5.
The matching figures for `CCOC(=O)c1c(C)[nH]c(=O)c(C#N)c1-c1cccs1`: 20.1 µM, 74 µM, 33.4 µM, 97.3 µM and 205 µM.
As for `CCOC(=O)c1c(C)[nH]c(=O)c(C#N)c1-c1ccc(C#N)cc1`, the 50% inhibitory concentration (IC50) was > 100 µM in the assay with A549; 20.2 µM in the assay with HepG2; 9.32 µM in the assay on MCF7 [1]; > 100 µM in assay [2]; 1220 µM in the assay on MRC5.
For the compound `CCOC(=O)c1c(C)[nH]c(=O)c(C#N)c1-c1cc(OC)c(OC)c(OC)c1`, the half-inhibitory concentration (IC50) in the assay with A549 is 23.4 µM; in the assay with HepG2, 20.9 µM; in the assay with MCF7 [1] it was 18.1 µM; in assay [2] it was > 100 µM; with MRC5 it was 253 µM.
With `CCOC(=O)c1c(C)[nH]c(=O)c(C#N)c1-c1ccc(C)cc1`, the half-maximal inhibitory concentration (IC50) was 15.8 µM in the assay with A549; 11.9 µM in the assay with HepG2; 8 µM in the assay with MCF7 [1]; > 100 µM in assay [2]; 438 µM with MRC5. For the same compound, the “fold change (FC)” value in the assay on MCF7 [3] and in the assay with MCF7 [4] was 2 throughout.
In the case of `CCOC(=O)c1c(C)[nH]c(=O)c(C#N)c1-c1ccccc1`, the IC50 was > 100 µM with A549; 38.5 µM with HepG2; 22 µM in the assay on MCF7 [1]; > 100 µM in assay [2]; 220 µM in the assay on MRC5.
On to `CCOC(=O)c1c(C)[nH]c(=O)c(C#N)c1-c1ccc(Br)cc1`, for which the IC50 is > 100 µM in the assay on A549; 65.5 µM in the assay with HepG2; 31.8 µM in the assay on MCF7 [1]; > 100 µM in assay [2]; 310 µM with MRC5.
Consider `CCOC(=O)c1c(C)[nH]c(=O)c(C#N)c1-c1ccc(OC)cc1`, for which the IC50 in the assay with A549 is 25.1 µM; with HepG2, 51.5 µM; in the assay with MCF7 [1], 36.1 µM; in assay [2], > 100 µM; with MRC5, 192 µM.
The matching figures for `CCOC(=O)c1c(C)[nH]c(=O)c(C#N)c1-c1ccccc1Cl`: 25 µM, 34.1 µM, 25.4 µM, > 100 µM and 229 µM.
`CCOC(=O)c1c(C)[nH]c(=O)c(C#N)c1-c1ccc(F)cc1`: the IC50 in the assay on A549 was 15.4 µM; in the assay on HepG2, 18.6 µM; in the assay on MCF7 [1] it was 22.9 µM; in assay [2] it was > 100 µM; with MRC5, 149 µM.
For the compound `CCOC(=O)c1c(C)[nH]c(=O)c(C#N)c1-c1ccc2c(c1)OCO2`, the half-inhibitory concentration (IC50) in the assay on A549 was 27.3 µM; with HepG2, > 100 µM; with MCF7 [1] it was 34 µM; in assay [2], > 100 µM; with MRC5, 192 µM.
Take `CCOC(=O)c1c(C)[nH]c(=O)c(C#N)c1-c1cccc2ccccc12`: the IC50 in the assay with A549 is 24 µM; in the assay with HepG2 it was 32.3 µM; in the assay with MCF7 [1], 31.4 µM; in assay [2], > 100 µM; in the assay on MRC5, 196 µM.
In the case of `COc1cccc2c1C(=O)c1c(O)c3c(c(O)c1C2=O)C[C@@](O)(C(=O)CO)C[C@@H]3O[C@H]1C[C@H](N)[C@H](O)[C@H](C)O1` [DOXORUBICIN], the IC50 in the assay on A549 worked out at 0.23 µM; in the assay with HepG2 it was 3.39 µM; in assay [2], 25 µM; in the assay on MRC5, 89.7 µM.
